The record followed here is ChEMBL document CHEMBL1151741, “Aryl bis(diazeniumdiolates): potent inducers of S-glutathionylation of cellular proteins and their in vitro antiproliferative activities” (J Med Chem, 2008).

Active and inactive are the calls of the source. The calls are words filed in the database; no cut-off is given here. Bounds are passed on as bounds.

The subject of experiment [1] is HL-60. In words: Induction of protein S-glutathionylation in human HL-60 cell lysate at 5 uM. The experiment is classed as functional, cell-based. An outline of the steps: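 Equal numbers of HL-60 cells in complete RPMI medium were given 5 μM compound or a DMSO vehicle control. Cells were lysed in pH 7.2 Hepes/NP-40/deoxycholate buffer with protease inhibitors. 10 μg of protein was run on SDS-PAGE under nonreducing conditions and blotted to PVDF. Blots were probed with anti-glutathione monoclonal antibody (1:1000, 3 h, room temperature), then HRP secondary, with ECL detection. Blots were stripped and reprobed for β-actin as a loading control.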

Experiment [2] can be described thus: Nitric oxide release measured per mole of compound at pH 7.4 in presence of glutathione. An outline of the steps:
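Compound stock was injected into 0.1 M phosphate buffer, pH 7.4, containing 4 mM GSH and 50 μM DTPA, sparged with inert gas. NO was followed by chemiluminescence at 37 °C until the signal returned to baseline (25 min – 5 h). The integrated curve gave mol NO per mol compound.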

Experiment [3] deals with HL-60. In words: Antiproliferative activity against human HL-60 cells after 72 hrs by MTT assay. The settings on record: HL-60, 72 h. The experiment is classed as functional, cell-based. An outline of the steps: (§1)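 Cells kept in RPMI 1640 with 10% fetal calf serum, penicillin/streptomycin and 2 mM glutamine at 37 °C, 5% CO2. Seeded at 10⁴ per well and grown 24 h. Increasing drug concentrations (from 10 mM DMSO stocks, diluted in PBS) were added for 72 h at 37 °C. Proliferation was read by MTT. Six repeats per concentration, at least two independent experiments. IC50 is 50% proliferation inhibition; TGI is total growth inhibition.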
For orientation: Formazan colour is commonly taken as a measure of viable cells.

Experiment [4] deals with HCT-15. Nature of the experiment: Antiproliferative activity against human HCT-15 cells after 72 hrs by MTT assay. The experiment is classed as functional, cell-based. The settings on record: HCT-15, 72 h. An outline of the steps: as §1
Experiment [5] has as its system OVCAR-5. In words: Antiproliferative activity against human OVCAR5 cells after 72 hrs by MTT assay. The experiment is classed as functional, cell-based. Conditions: OVCAR-5, 72 h. An outline of the steps: as §1
Experiment [6] has as its system OVCAR-3. In words: Antiproliferative activity against human OVCAR-3 cells after 72 hrs by MTT assay. The experiment is classed as functional, cell-based. Conditions: OVCAR-3, 72 h. An outline of the steps:
as §1

Experiment [7] is described as follows: Antiproliferative activity against human HCT 116 cells after 72 hrs by MTT assay. The format is functional, cell-based. Conditions: HCT-116, 72 h. An outline of the steps: as §1
Experiment [8] deals with PC-3. Nature of the experiment: Antiproliferative activity against human PC-3 cells after 72 hrs by MTT assay. The settings on record: PC-3, 72 h. The format is functional, cell-based. An outline of the steps:
as §1

In experiment [9] the test system is A549. In words: Antiproliferative activity against human A549 cells after 72 hrs by MTT assay. The experiment is classed as functional, cell-based. Conditions: A549, 72 h. An outline of the steps:
as §1

The nature of experiment [10]: Antiproliferative activity against human H441 cells after 72 hrs by MTT assay. Conditions: NCI-H441, 72 h. The format is functional, cell-based. The procedure, abridged: as §1
In experiment [11] the test system is U-937. In words: Antiproliferative activity against human U937 cells after 72 hrs by MTT assay. The format is functional, cell-based. Conditions: U-937, 72 h. The procedure, abridged: as §1
Experiment [12] relates to HT-29. In words: Antiproliferative activity against human HT-29 cells after 72 hrs by MTT assay. The experiment is classed as functional, cell-based. Conditions: HT-29, 72 h. The procedure, abridged:
as §1

What is called IC50 is the concentration that inhibits the measured activity by half. In general, TGI refers to the concentration at which net growth stops. Read a high TGI as lower sensitivity of the cells. `CCN(CC)/[N+]([O-])=N/Oc1cc(O/N=[N+](\[O-])N(C)C)c([N+](=O)[O-])cc1[N+](=O)[O-]`: the result in experiment [1] was Active. In experiment [2], the Activity is 3.8 mol/mol. For the same compound, in [3], inhibition was half-maximal at 1 µM (IC50) and the TGI amounted to 2.3 µM.
The corresponding values for `CCN(CC)C(=O)N1CCN(/[N+]([O-])=N/Oc2cc(O/N=[N+](\[O-])N(C)C)c([N+](=O)[O-])cc2[N+](=O)[O-])CC1` are “Active”, 3.5 mol/mol, 1.9 µM and 4.9 µM.
With `CCOC(=O)N1CCN(/[N+]([O-])=N/Oc2cc(O/N=[N+](\[O-])N(C)C)c([N+](=O)[O-])cc2[N+](=O)[O-])CC1`, the IC50 in [4] was determined as 2.5 µM; in [5] it was 3.3 µM; in experiment [6], 1.3 µM; in experiment [7] it was 2.4 µM; in experiment [8], 5 µM; in experiment [9] it was 9.1 µM. Besides, the IC50 in experiment [10] is 5 µM; in [3] it was 1.2 µM; in experiment [11], 1.3 µM; in [12], 4.5 µM. Further, the TGI in [4] is 4 µM; in [5] it was 9 µM; in experiment [6], 2.3 µM; in experiment [7] it was 4 µM; in experiment [8] it was 7 µM; in experiment [9], more than 30 µM. For the same compound, the concentration for total growth inhibition (TGI) turned out to be 7 µM in experiment [10], 2 µM in [3], 3 µM in experiment [11] and 10 µM in experiment [12]. Further, the result in [1] was Active. Besides, the Activity in experiment [2] was 2.7 mol/mol.
For `CCOC(=O)N1CCN(/[N+]([O-])=N/Oc2cc(O/N=[N+](\[O-])N(CC)CC)c([N+](=O)[O-])cc2[N+](=O)[O-])CC1`, the outcome in [1] was Active. Further, the Activity in experiment [2] came to 3.1 mol/mol. Moreover, in experiment [3], the concentration for half-maximal inhibition (IC50) was found to be 2.1 µM and the TGI was 5 µM.
The corresponding values for `O=[N+]([O-])c1cc([N+](=O)[O-])c(O/N=[N+](\[O-])N2CCC[C@H]2CO)cc1O/N=[N+](\[O-])N1CCC[C@H]1CO` are “Active”, 2.5 mol/mol, 4 µM and more than 10 µM.
Taken in the same sequence, the figures for `CN(C)/[N+]([O-])=N/Oc1cc(O/N=[N+](\[O-])N2CCN(c3ncccn3)CC2)c([N+](=O)[O-])cc1[N+](=O)[O-]` were “Active”, 3.5 mol/mol, 1.2 µM and 5 µM.
With `CC1CCCCN1/[N+]([O-])=N/Oc1cc(O/N=[N+](\[O-])N(C)C)c([N+](=O)[O-])cc1[N+](=O)[O-]` (centres undefined), the result in experiment [1] was Active. Further, the Activity in experiment [2] amounted to 3 mol/mol. In experiment [3], this compound displayed an IC50 of 1.5 µM and a total growth inhibition concentration (TGI) of 4.9 µM.
On to `CCN(CC)/[N+]([O-])=N/Oc1cc(O/N=[N+](\[O-])N2CCCC2CO)c([N+](=O)[O-])cc1[N+](=O)[O-]` (centres undefined), for which the outcome in [1] was Active. In addition, the Activity in [2] turned out to be 3 mol/mol. In experiment [3], this compound had an IC50 of 1.8 µM and a TGI of 4 µM.
Consider `CCCCOC(=O)N1CCN(/[N+]([O-])=N/Oc2cc(O/N=[N+](\[O-])N(C)C)c([N+](=O)[O-])cc2[N+](=O)[O-])CC1`, for which the outcome in experiment [1] was Active. Further, in [2], the Activity was 3.1 mol/mol. Besides, in experiment [3], 0.9 µM corresponded to half-maximal inhibition (IC50) and the concentration for total growth inhibition (TGI) is 2.7 µM.
On to `CCOC(=O)N1CCN(/[N+]([O-])=N/Oc2cc(O/N=[N+](\[O-])N3CCN(C(=O)N(CC)CC)CC3)c([N+](=O)[O-])cc2[N+](=O)[O-])CC1`, for which the 50% inhibitory concentration (IC50) was determined as 1.6 µM in experiment [4]; 1.9 µM in experiment [5]; 1.4 µM in experiment [6]; 1.5 µM in [7]; 3.3 µM in [8]; 3.9 µM in experiment [9]. For the same compound, the half-maximal inhibitory concentration (IC50) in experiment [10] was determined as 1.7 µM; in [3] it was 0.9 µM; in experiment [11], 0.9 µM; in experiment [12], 2.5 µM. Besides, the TGI in experiment [4] was 4.5 µM; in experiment [5], 5.5 µM; in experiment [6], 4 µM; in experiment [7] it was 4 µM; in [8] it was 8 µM; in [9], 10 µM. Also, the TGI in experiment [10] was determined as 4 µM; in experiment [3], 3 µM; in [11], 3 µM; in experiment [12] it was 6.5 µM. Besides, in experiment [1], the result was Active. Also, the Activity in experiment [2] is 2.9 mol/mol.
Consider `O=C(O)[C@@H]1CCCN1/[N+]([O-])=N/Oc1cc(O/N=[N+](\[O-])N2CCC[C@H]2C(=O)O)c([N+](=O)[O-])cc1[N+](=O)[O-]`, for which the result in [1] was inactive. In experiment [2], the Activity is 3.5 mol/mol. In experiment [3], this compound gave a 50% inhibitory concentration (IC50) of 9.6 µM and a TGI of more than 10 µM.
Regarding `CNc1ccc(C(=O)Oc2cc(O/N=[N+](\[O-])N(C)C)c([N+](=O)[O-])cc2[N+](=O)[O-])cc1`, the concentration for half-maximal inhibition (IC50) was 5.7 µM in experiment [4]; 7.8 µM in experiment [5]; 5 µM in [6]; 5.5 µM in experiment [7]; more than 10 µM in experiment [8]; more than 10 µM in experiment [9]. Further, the 50% inhibitory concentration (IC50) in experiment [10] turned out to be 4.9 µM; in [11], 2.7 µM; in experiment [12] it was 7 µM. Besides, the total growth inhibition concentration (TGI) is more than 10 µM in experiment [4]; more than 10 µM in experiment [5]; 9.5 µM in [6]; more than 10 µM in [7]; more than 10 µM in [8]; more than 10 µM in experiment [9]. The TGI in experiment [10] was more than 10 µM; in experiment [3] it was more than 10 µM; in experiment [11], 5.5 µM; in [12], more than 10 µM. Moreover, in experiment [1], the result was Active. In experiment [2], the Activity was determined as 1.4 mol/mol.
For the compound `CN(C)/[N+]([O-])=N/Oc1cc(O/N=[N+](\[O-])N2CCCCC2)c([N+](=O)[O-])cc1[N+](=O)[O-]`, in [1], the result was Active. Also, in experiment [2], the Activity was 3.7 mol/mol. In experiment [3], the half-maximal inhibitory concentration (IC50) stood at 1.7 µM and the total growth inhibition concentration (TGI) was 4.9 µM.
As for `CN(C)/[N+]([O-])=N/Oc1cc(O/N=[N+](\[O-])N2CCCC2CO)c([N+](=O)[O-])cc1[N+](=O)[O-]` (centres undefined), the half-maximal inhibitory concentration (IC50) in experiment [4] was found to be 1.7 µM; in experiment [5], 2.5 µM; in [6] it was 1.7 µM; in [7], 1.6 µM; in experiment [8], 3.3 µM; in experiment [9], 5.1 µM. For the same compound, the half-maximal inhibitory concentration (IC50) in experiment [10] was determined as 2.1 µM; in experiment [3], 1 µM; in experiment [11], 0.8 µM; in experiment [12] it was 2.4 µM. The total growth inhibition concentration (TGI) in experiment [4] came out at 3.3 µM; in experiment [5], 4 µM; in experiment [6] it was 3.8 µM; in experiment [7] it was 3.6 µM; in experiment [8], 7 µM; in experiment [9], 6 µM. Besides, the TGI in experiment [10] stood at 4.5 µM; in experiment [3], 2 µM; in experiment [11], 1.2 µM; in [12] it was 4.5 µM. Further, the result in [1] was Active. Further, the Activity in experiment [2] turned out to be 3 mol/mol.
In the case of `CCCOC(=O)N1CCN(/[N+]([O-])=N/Oc2cc(O/N=[N+](\[O-])N(C)C)c([N+](=O)[O-])cc2[N+](=O)[O-])CC1`, in experiment [1], the result was Active. The Activity in [2] turned out to be 3.7 mol/mol. In experiment [3], this compound gave an IC50 of 1.6 µM and a concentration for total growth inhibition (TGI) of 3.9 µM.
Regarding `CCN(CC)C(=O)N1CCN(/[N+]([O-])=N/Oc2cc(O/N=[N+](\[O-])N(CC)CC)c([N+](=O)[O-])cc2[N+](=O)[O-])CC1`, the outcome in [1] was Active. In [2], the Activity came to 3 mol/mol. Moreover, in [3], inhibition was half-maximal at 2.9 µM (IC50) and the concentration for total growth inhibition (TGI) is more than 10 µM.
Regarding `CN(C)/[N+]([O-])=N/Oc1cc(O/N=[N+](\[O-])N2CCCC2)c([N+](=O)[O-])cc1[N+](=O)[O-]`, in [1], the result was Active. Besides, the Activity in [2] worked out at 3.6 mol/mol. In [3], this compound came in with an IC50 of 2.3 µM and a total growth inhibition concentration (TGI) of 4.9 µM.
